The subject of series [1] is Rattus norvegicus. Description: Hemodynamic effect in anesthetized Sprague-Dawley rat assessed as decrease in mean arterial pressure at 10 mg/kg after 90 mins. Details: scale not given: the % may be the effect or the level left. It counts as functional, Artery. In short, it runs like this:
(§1)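 Inactin-anesthetized rats; femoral artery catheters for MAP, HR and blood sampling; femoral vein for dosing and saline; LV transducer catheter for LVP/dP/dt. PVR = MAP/PBF. After 30-min control period, vehicle (10% DMSO/PEG400, 1 mL/kg) or compound infused i.v. as three ascending doses, 3, 10, 30 mg/kg, each over 30 min. Changes versus time 0 baseline; mean of three animals.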

A short description of series [2]: Drug level in anesthetized Sprague-Dawley rat assessed end of infusion plasma concentration at 10 mg/kg after 90 mins. It counts as ADME, organism-based. Also noted: dose 10 mg/kg. The conditions noted are these: iv. In short, it runs like this:
as §1

Series [3] deals with Rattus norvegicus. Nature of the series: Hemodynamic effect in anesthetized Sprague-Dawley rat assessed as decrease in peripheral vascular resistance at 10 mg/kg after 90 mins. It counts as functional. Also noted: scale not given: the % may be the effect or the level left. The method, boiled down: as §1
For series [4], the target named is Mitogen-activated protein kinase 8 (Homo sapiens, UniProt P45983). Nature of the series: Inhibition of JNK1.
Sequence of Mitogen-activated protein kinase 8 (P45983 whole entry): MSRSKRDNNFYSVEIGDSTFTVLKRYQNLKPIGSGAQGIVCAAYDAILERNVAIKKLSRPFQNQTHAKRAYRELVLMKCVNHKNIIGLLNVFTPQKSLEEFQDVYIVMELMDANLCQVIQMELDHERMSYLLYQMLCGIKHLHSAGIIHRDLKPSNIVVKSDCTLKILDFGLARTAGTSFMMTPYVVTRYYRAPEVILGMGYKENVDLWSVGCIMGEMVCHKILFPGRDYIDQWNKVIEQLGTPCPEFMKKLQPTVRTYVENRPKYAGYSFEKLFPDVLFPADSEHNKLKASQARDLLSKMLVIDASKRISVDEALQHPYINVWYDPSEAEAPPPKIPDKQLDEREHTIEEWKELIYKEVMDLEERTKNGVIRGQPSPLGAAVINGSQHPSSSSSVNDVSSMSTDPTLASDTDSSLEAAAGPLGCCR
In series [5] the test system is Rattus norvegicus. Nature of the series: Hemodynamic effect in anesthetized Sprague-Dawley rat assessed as increase in cardiac contractility at 10 mg/kg after 90 mins. It counts as functional, Heart. In short, it runs like this:
as §1

In series [6] the test system is Rattus norvegicus. Description: Hemodynamic effect in anesthetized Sprague-Dawley rat assessed as decrease in heart rate at 10 mg/kg after 90 mins. It counts as functional. Also noted: scale not given: the % may be the effect or the level left. The method, boiled down:
as §1

A word on the IC50: it is the concentration needed to halve the response being measured.

On to `CS(=O)(=O)c1ccc(CNC(=O)c2cc(N)c(C#N)c(-c3ccsc3)n2)cc1`, for which the Activity in series [1] is 23%.

Turning to `CC(C)Oc1nc(C(=O)N(C)Cc2ccc(S(C)(=O)=O)cc2)cc(N)c1C#N`, the concentration at 1.5 h in series [2] is 23.6 µg/mL. For the same compound, the Activity is 46% in series [3] and 41% in series [5]. In series [4], this compound yielded a half-inhibitory concentration (IC50) of 6.4 µM.

As to `CCOc1nc(C(=O)NCCNc2ccc([N+](=O)[O-])cn2)cc(N)c1C#N`, the results for the Activity in series [1] and in series [5] were 20% and 12%, respectively. The same compound yielded an IC50 in series [4] of 0.061 µM.

On to `CCOc1nc(C(=O)NCc2ccc([S+]([O-])c3ccccc3)cc2)cc(N)c1C#N` (stereo not drawn), for which the Activity in series [1] and in series [5] was 24% in each case. The same compound had a concentration for half-maximal inhibition (IC50) in series [4] of 0.05 µM.

As for `COc1cc[nH]c1/C=C1\C(=O)Nc2cccc(C#CC(O)c3ccc(OCCCN(C)C)cc3)c21` (stereo not drawn), the Activity in series [6] is 11%; in series [1] it was 23%; in series [5], -20%. The same compound registered an IC50 in series [4] of 0.034 µM.

In series [2], `CS(=O)(=O)c1ccc(CNC(=O)c2cc(N)c(C#N)c(OCC3CC3)n2)cc1` showed a concentration at 1.5 h of 8.2 µg/mL. In addition, the Activity in series [1] was 24%.

In series [2], `CS(=O)(=O)c1ccc(CNC(=O)c2cc(N)c(C#N)c(NC3CCCC3)n2)cc1` displayed a concentration at 1.5 h of 10.5 µg/mL. Besides, the values for the Activity in series [6], in series [1] and in series [5] were 6%, 18% and 13%, respectively.

As for `CCOc1nc(C(=O)NCc2ccc(S(C)(=O)=O)cc2)cc(N)c1Cl`, in series [2], the concentration at 1.5 h came out at 14.7 µg/mL. The Activity is on record as under 15% in series [6], 51% in series [3], 20% in series [1] and under 15% in series [5].

Turning to `CCOc1nc(C(=O)NCc2ccc(S(=O)(=O)c3ccccc3)cc2)cc(N)c1C#N`, the Activity amounted to 11% in series [6] and 24% in series [1]. In addition, in series [4], the half-maximal inhibitory concentration (IC50) was determined as 0.13 µM.

Turning to `CC(C)Oc1nc(C(=O)NCc2ccc(S(C)(=O)=O)cc2)cc(O)c1C#N`, the concentration at 1.5 h in series [2] worked out at 39.9 µg/mL. Moreover, in series [1], the Activity is reported as under 15%. The compound further came in with a concentration for half-maximal inhibition (IC50) in series [4] of over 10 µM.

Turning to `CCOc1nc(C(=O)NCc2cnccc2Cl)cc(N)c1C#N`, the figures for the Activity in series [1] and in series [5] were 23% and under -15%, respectively. The compound further displayed an IC50 in series [4] of 0.03 µM.

Take `CCOc1nc(C(=O)NCc2ccc(S(C)(=O)=O)cc2)cc(N)c1C#N`: in series [2], the concentration at 1.5 h came out at 19.3 µg/mL. Besides, the Activity in series [6] is under 15%; in series [3], 25%; in series [1] it was 41%; in series [5], under 15%.

For `CCCn1c(C2CCNCC2)nc(-c2ccc(Cl)c(Cl)c2)c1-c1ccnc(NC2CCCCC2)n1`, in series [2], the concentration at 1.5 h is 9 µg/mL. For the same compound, the Activity amounted to 22% in series [6] and 30% in series [1].

The values above are taken from ChEMBL document CHEMBL1138387, “Hemodynamic effects of potent and selective JNK inhibitors in anesthetized rats: implication for targeting protein kinases in metabolic diseases” (Bioorg Med Chem Lett, 2007).
